{"data": "Measurements gathered from unrelated publications", "PFF0160c E182D": "Dihydroorotate dehydrogenase (quinone), mitochondrial (PFF0160c, Plasmodium falciparum, UniProt Q08210, E182D)", "PFF0160c": "Dihydroorotate dehydrogenase (quinone), mitochondrial (PFF0160c, Plasmodium falciparum, UniProt Q08210)", "note": "Lines come from different studies, so protocols differ. pIC50: −log10 of the molar value."}
{"SMILES": "CCc1nc2nc(C)cc(Nc3ccc(F)c(Cl)c3)n2n1", "target": "PFF0160c E182D", "assay": "enzyme activity, inhibitor, absorbance", "pIC50": "< 5.00"}
{"SMILES": "Cc1noc2nc(C(F)(F)F)nc(NC3Cc4cc(F)c(F)cc4C3)c12", "target": "PFF0160c", "assay": "enzyme activity, inhibitor, absorbance", "pIC50": 6.96}
{"SMILES": "CCc1nc2nc(C)cc(Nc3ccc4c(c3)OCCO4)n2n1", "target": "PFF0160c", "assay": "enzyme activity, inhibitor, absorbance", "pIC50": 6.31}
{"SMILES": "Cc1nc(C(C)NC(=O)c2[nH]cc(Cc3ccc(C(F)(F)F)nc3)c2C)c[nH]1 (stereo not shown)", "target": "PFF0160c", "assay": "enzyme activity, inhibitor, absorbance", "pIC50": 5.89}
{"SMILES": "CC(c1ccc(Cl)c(Cl)c1)c1nn2c(-c3ccccc3F)nnc2s1 (stereo not shown)", "target": "PFF0160c", "assay": "enzyme activity, inhibitor, absorbance", "pIC50": 6.27}
{"SMILES": "Cc1c(Cc2ccc(C(F)(F)F)nc2)c[nH]c1C(=O)NC(C)c1cc(C(N)=O)[nH]n1 (stereo not shown)", "target": "PFF0160c", "assay": "enzyme activity, inhibitor, absorbance", "pIC50": 6.46}
{"SMILES": "Cc1noc2nc(C(F)(F)F)nc(Nc3ccc(C(F)(F)F)cc3)c12", "target": "PFF0160c", "assay": "enzyme activity, inhibitor, absorbance", "pIC50": 6.21}
{"SMILES": "Cc1cc(Nc2ccc(C)c(Cl)c2)n2nc(C(F)(F)F)nc2n1", "target": "PFF0160c", "assay": "enzyme activity, inhibitor, absorbance", "pIC50": 7.54}
{"SMILES": "CC[C@H]1NC(=O)[C@@H]2CSC(=N2)[C@@H](Cc2ccccc2)N(C)C(=O)[C@@H]2CCCN2C(=O)[C@H](C(C)C)N(C)C(=O)[C@H](Cc2ccccc2)OC(=O)[C@H](C)[C@@H](C)NC(=O)[C@@H]([C@@H](C)O)NC(=O)[C@@H](CC(C)C)N(C)C(=O)[C@@H]2CSC1=N2", "target": "Vitamin K-dependent protein C (PROC, Homo sapiens, UniProt P04070)", "assay": "enzyme activity, inhibitor", "pIC50": 4.10}
{"SMILES": "Cc1c(Cc2ccc(C(F)(F)F)cc2F)c[nH]c1C(=O)NC(C)c1nc[nH]n1 (stereo not shown)", "target": "PFF0160c", "assay": "enzyme activity, inhibitor, absorbance", "pIC50": 6.46}
{"SMILES": "Cc1nc(Nc2ccc(C(F)(F)F)cc2)c2c(C)noc2n1", "target": "PFF0160c", "assay": "enzyme activity, inhibitor, absorbance", "pIC50": 7.17}
{"SMILES": "O=C(CCCC(=O)N1CCN(C(=O)c2cc(Cc3n[nH]c(=O)c4ccccc34)ccc2F)CC1)NCCNC(=O)C1CC2C=CC1C2 (stereo not shown)", "target": "Poly [ADP-ribose] polymerase 1 (PARP1, Homo sapiens, UniProt P09874)", "assay": "enzyme activity, inhibitor", "pIC50": 8.00}
{"SMILES": "Cc1c(C2(c3ccc(C(F)F)nc3)CC2)c[nH]c1C(=O)NC(C)c1nc[nH]n1 (stereo not shown)", "target": "PFF0160c", "assay": "enzyme activity, inhibitor, absorbance", "pIC50": "< 4.52"}
{"SMILES": "O=C(Nc1ccccc1)OCC(CN1CCCCC1)OC(=O)Nc1ccccc1 (stereo not shown)", "target": "Kappa-type opioid receptor (OPRK1, Homo sapiens, UniProt P41145)", "assay": "ligand displacement, radioligand", "pIC50": 5.85}
{"SMILES": "CC(=O)c1c(Nc2c(C)cc(C)cc2C)oc(C)cc1=O", "target": "PFF0160c E182D", "assay": "enzyme activity, inhibitor, absorbance", "pIC50": 6.18}
{"SMILES": "Cc1nc(Nc2ccc(S(F)(F)(F)(F)F)cc2)c2c(C(F)(F)F)noc2n1", "target": "PFF0160c", "assay": "enzyme activity, inhibitor, absorbance", "pIC50": 7.37}
{"SMILES": "CCc1ccccc1N=C1c2c(cccc2[N+](=O)[O-])C(=O)C1C(C)=O (stereo not shown)", "target": "PFF0160c E182D", "assay": "enzyme activity, inhibitor, absorbance", "pIC50": 6.42}
{"SMILES": "Cc1c(C2(c3ccc(C(F)(F)F)cc3F)CC2)c[nH]c1C(=O)NC(C)c1nc[nH]n1 (stereo not shown)", "target": "PFF0160c", "assay": "enzyme activity, inhibitor, absorbance", "pIC50": "< 4.00"}
{"SMILES": "O=S(=O)(O)c1nc2ccccc2[nH]1", "target": "racE (Bacillus subtilis, UniProt P94556)", "assay": "enzyme activity, inhibitor, absorbance", "pIC50": 3.89}
